In ChEMBL document CHEMBL2321743, “Novel hybrid-type antimicrobial agents targeting the switch region of bacterial RNA polymerase” (ACS Med Chem Lett, 2013):
≈ marks a conversion by molar mass, not a printed value. Calls of active or inactive are those of the source. The calls are words filed in the database; no cut-off is given here.

Key:
[1] = test system: Bacillus spizizenii; assay: Antibacterial activity against Bacillus subtilis ATCC 6633 at 30 ug/disk after 12 hrs by paper disk diffusion assay; type: functional; conditions: for zone of inhibition at 30 µg/disc: ATCC 6633, 12 h, read-out: DIZ
In short: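 Test compounds dissolved in MeOH and applied to paper disks at 30 μg/disk against Bacillus subtilis. Read-out is the diameter of the zone of complete growth inhibition.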

[2] = test system: Micrococcus luteus; assay: Antibacterial activity against Micrococcus luteus ATCC 9341 after 24 hrs by broth microdilution method; type: functional; conditions: ATCC 9341, 24 h
[3] = test system: Escherichia coli; assay: Antibacterial activity against Escherichia coli ATCC 25922 after 24 hrs by broth microdilution method; type: functional; conditions: ATCC 25922, 24 h
[4] = test system: Bacillus spizizenii; assay: Antibacterial activity against Bacillus subtilis ATCC 6633 after 24 hrs by broth microdilution method; type: functional; conditions: ATCC 6633, 24 h
[5] = test system: Enterococcus faecalis; assay: Antibacterial activity against Enterococcus faecalis ATCC 29212 after 24 hrs by broth microdilution method; type: functional; conditions: ATCC 29212, 24 h
[6] = test system: Candida albicans; assay: Antifungal activity against Candida albicans ATCC 10231 after 48 hrs by broth microdilution method; type: functional; conditions: ATCC 10231, 48 h
[7] = test system: Pseudomonas aeruginosa; assay: Antibacterial activity against Pseudomonas aeruginosa ATCC 27853 after 24 hrs by broth microdilution method; type: functional; conditions: ATCC 27853, 24 h
[8] = Inhibition of Escherichia coli RNA polymerase after 1 hr by fluorescence assay
In short: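 Assay uses E. coli RNA polymerase. IC50 is taken from three independent dose–response curves, each point measured in duplicate, and reported as mean ± SEM.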

[9] = test system: Serratia marcescens; assay: Antibacterial activity against Serratia marcescens ATCC 13880 after 24 hrs by broth microdilution method; type: functional; conditions: ATCC 13880, 24 h
[10] = test system: Staphylococcus aureus; assay: Antibacterial activity against Staphylococcus aureus ATCC 29213 after 24 hrs by broth microdilution method; type: functional; conditions: ATCC 29213, 24 h

## C=CCCCC(=O)c1c(O)cc(C)oc1=O
[1]
  zone of inhibition at 30 µg/disc: 9 mm

## Cc1cc(O)c(C(=O)CCCCCCC(=O)O)c(=O)o1
[1]
  diameter of the inhibition zone (DIZ): inactive

## Cc1cc(O)c(C(=O)CCCCCCC(=O)Nc2c3sscc-3[nH]c2=O)c(=O)o1
[1]
  zone of inhibition at 30 µg/disc: 11 mm

## Cc1cc(O)c(C(=O)NCCCCCCC(=O)O)c(=O)o1
[1]
  diameter of the inhibition zone (DIZ): inactive

## CCCCCCCCC(=O)c1c(O)cc(C)oc1=O
[2]
  MIC: 2 mg/L (≈ 7.51 µM)
[3]
  MIC: 128 mg/L (≈ 481 µM)
[4]
  MIC: 8 mg/L (≈ 30 µM)
[5]
  MIC: 4 mg/L (≈ 15 µM)
[6]
  MIC: 64 mg/L (≈ 240 µM)
[7]
  MIC: 128 mg/L (≈ 481 µM)
[8]
  IC50: > 2000 µM
[9]
  MIC: 128 mg/L (≈ 481 µM)
[10]
  MIC: 8 mg/L (≈ 30 µM)
[1]
  zone of inhibition at 30 µg/disc: 12 mm

## Cc1cc(O)c(C(=O)CCCCC(=O)Nc2c3sscc-3[nH]c2=O)c(=O)o1
[2]
  MIC: 8 mg/L (≈ 19.6 µM)
[3]
  MIC: 128 mg/L (≈ 313 µM)
[4]
  MIC: 64 mg/L (≈ 157 µM)
[5]
  MIC: 16 mg/L (≈ 39.2 µM)
[6]
  MIC: 128 mg/L (≈ 313 µM)
[7]
  MIC: 64 mg/L (≈ 157 µM)
[8]
  IC50: > 2000 µM
[9]
  MIC: 128 mg/L (≈ 313 µM)
[10]
  MIC: 64 mg/L (≈ 157 µM)
[1]
  zone of inhibition at 30 µg/disc: 14 mm

## Cc1cc(O)c(C(=O)CCCCCCC(=O)NC2=C3SS(=O)(=O)C=C3NC2=O)c(=O)o1
[1]
  diameter of the inhibition zone (DIZ): inactive

## CCC(=O)c1c(O)cc(CCCC(=O)Nc2c3sscc-3[nH]c2=O)oc1=O
[1]
  diameter of the inhibition zone (DIZ): inactive

## CCCCCCCCC(=O)c1c(O)cc(CCCCCC(=O)O)oc1=O
[1]
  diameter of the inhibition zone (DIZ): Active

## Cc1cc(O)c(C(=O)NCCCCCCC(=O)Nc2c3sscc-3[nH]c2=O)c(=O)o1
[1]
  diameter of the inhibition zone (DIZ): Active

## CCCC/C(C)=C/C=C(\C)C(=O)c1c(O)cc([C@H](C)CC/C=C/NC(=O)OC)oc1=O [MYXOPYRONIN B]
[8]
  IC50: 24 µM

## CCCC/C(C)=C/C=C(\C)C(=O)c1c(O)cc(C(C)CC/C=C/NC(=O)OC)oc1=O (racemic)
[1]
  diameter of the inhibition zone (DIZ): Active

## Cc1cc(O)c(C(=O)CCCCCCCC(=O)N2CCCCC2)c(=O)o1
[1]
  diameter of the inhibition zone (DIZ): inactive

## C=CCCCc1cc(O)c(C(=O)CCCCCCC(=O)O)c(=O)o1
[1]
  diameter of the inhibition zone (DIZ): inactive

## CO[C@H]1/C=C/O[C@@]2(C)Oc3c(C)c(O)c4c(O)c(c(/C=N/N5CCN(C)CC5)c(O)c4c3C2=O)NC(=O)/C(C)=C\C=C\[C@H](C)[C@H](O)[C@@H](C)[C@@H](O)[C@@H](C)[C@H](OC(C)=O)[C@@H]1C [RIFAMPIN]
[2]
  MIC: ≤ 0.125 mg/L
[3]
  MIC: 8 mg/L (≈ 9.72 µM)
[4]
  MIC: ≤ 0.125 mg/L
[5]
  MIC: 1 mg/L (≈ 1.22 µM)
[6]
  MIC: ≥ 256 mg/L
[7]
  MIC: 32 mg/L (≈ 38.9 µM)
[8]
  IC50: 0.08 µM
[9]
  MIC: 32 mg/L (≈ 38.9 µM)
[10]
  MIC: 0.5 mg/L (≈ 0.608 µM)
[1]
  zone of inhibition at 30 µg/disc: 25 mm

## O=C(CCCCCCCO)Nc1c2sscc-2[nH]c1=O
[1]
  zone of inhibition at 30 µg/disc: 9 mm

## C=CCCCc1cc(O)c(C(=O)CCCCCCC(=O)Nc2c3sscc-3[nH]c2=O)c(=O)o1
[1]
  zone of inhibition at 30 µg/disc: 10 mm

## Cc1cc(O)c(C(=O)CCCCCCCC(=O)Nc2c3sscc-3[nH]c2=O)c(=O)o1
[2]
  MIC: 1 mg/L (≈ 2.22 µM)
[3]
  MIC: ≥ 256 mg/L
[4]
  MIC: 16 mg/L (≈ 35.5 µM)
[5]
  MIC: 4 mg/L (≈ 8.88 µM)
[6]
  MIC: ≥ 256 mg/L
[7]
  MIC: 128 mg/L (≈ 284 µM)
[8]
  IC50: 14 µM
[9]
  MIC: ≥ 256 mg/L
[10]
  MIC: 4 mg/L (≈ 8.88 µM)
[1]
  zone of inhibition at 30 µg/disc: 15 mm

## CCC(=O)c1c(O)cc(C)oc1=O
[1]
  diameter of the inhibition zone (DIZ): inactive

## CCCCCCCCC(=O)c1c(O)cc(CCCCCC(=O)Nc2c3sscc-3[nH]c2=O)oc1=O
[1]
  zone of inhibition at 30 µg/disc: 9 mm
